Experimental data as given in ChEMBL document CHEMBL3526151, “Reversible disulfide formation of the glutamate carboxypeptidase II inhibitor E2072 results in prolonged systemic exposures in vivo” (Drug Metab Dispos, 2012).

Assays:
[1] = Tmax in Sprague-Dawley rat at 10 mg/kg, po administered via gavage measured under fed conditions by LC-MS/MS analysis; format: ADME, organism-based; parameters: dose 10 mg/kg, route oral; settings: in vivo
Outline: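 Nonfasted male Sprague-Dawley rats gavaged once at 10 mg/kg in 50 mM HEPES-buffered saline pH 7.4. Blood into heparin/NEM tubes at 0, 0.25, 0.5, 1, 2, 4, 6, 8 and 24 h. Plasma analysed by LC-MS/MS; Tmax taken as the observed value.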

[2] = Apparent oral clearance in Sprague-Dawley rat at 10 mg/kg, po administered via gavage measured under fed conditions by LC-MS/MS analysis; format: ADME, organism-based; parameters: dose 10 mg/kg, route oral; settings: in vivo
Outline: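 Nonfasted male Sprague-Dawley rats given a single 10 mg/kg oral dose in 50 mM HEPES buffered saline, pH 7.4. Plasma collected 0.25–24 h into heparin/NEM tubes and assayed by LC-MS/MS. Noncompartmental parameters derived, including Cl/F and Vd/F. Mean ± S.D., n = 6–9.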

[3] = Half life in Sprague-Dawley rat at 10 mg/kg, po administered via gavage measured under fed conditions by LC-MS/MS analysis; format: ADME, organism-based; parameters: dose 10 mg/kg, route oral; settings: in vivo
[4] = Clearance in Sprague-Dawley rat at 10 mg/kg, iv by LC-MS/MS analysis; format: ADME, organism-based; parameters: dose 10 mg/kg, route intravenous; settings: in vivo
Outline: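 Male Sprague-Dawley rats dosed intravenously at 10 mg/kg (n = 6). Blood sampling extended to 7 days into heparin tubes containing NEM. Plasma assayed for parent and homodisulfide by LC-MS/MS, calibration range 1–5000 ng/ml. Noncompartmental analysis, t1/2 = 0.693/λz. Mean ± S.D.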

[5] = Volume of distribution in cynomolgus monkey at 5 mg/kg, iv administered as bolus injection by LC-MS/MS analysis; format: ADME, organism-based, Macaca fascicularis; parameters: dose 5 mg/kg, route intravenous; settings: in vivo
Outline: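 Monkey i.v. bolus at 5 mg/kg nominal (n=3), TCEP-treated HEPES solution, via cephalic or saphenous vein. Arterial blood into NEM tubes over 9 days. Plasma measured by LC-MS/MS; Vd = dose/(AUCinf·λz).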

[6] = Tmax in cynomolgus monkey at 5 mg/kg, po by LC-MS/MS analysis; format: ADME, organism-based, Macaca fascicularis; parameters: dose 5 mg/kg, route oral; settings: in vivo
Outline: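 Cynomolgus monkeys (n=3) dosed at 5 mg/kg nominal, TCEP-treated 50 mM HEPES solution, either as i.v. bolus (cephalic or saphenous vein) or orally. Arterial cannula blood into heparin/NEM tubes for up to 9 days. Plasma parent and homodisulfide measured by LC-MS/MS; Tmax observed.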

[7] = Cmax in Sprague-Dawley rat plasma at 10 mg/kg, po administered as single dose by LC-MS/MS analysis; format: ADME, organism-based; parameters: dose 10 mg/kg, route oral
Outline: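 Male Sprague-Dawley rats were dosed orally with 10 mg/kg/day, either once or daily for 5 days; n = 4 per group. Blood was taken by cardiac puncture and liver, kidney, brain and sciatic nerve were collected at 0–8 h post-dose. Tissues were homogenized in PBS containing NEM at equal volume per gram. NEM-derivatized analyte was extracted with methanol and quantified by LC-MS/MS (1–5000 ng/ml). Cmax is the observed value.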

[8] = Phase 2 metabolic stability in rat liver microsomes assessed as compound remaining at 10 uM measured for 1 hr by LC-MS/MS analysis in absence of cofactors; format: ADME; settings: read-out: Stability
Outline: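 Glucuronidation in liver microsomes of the named species, 0.5 mg/ml protein, compound at 10 μM final, in 50 mM Tris-HCl pH 7.5 with 8 mM MgCl2 and 25 μg/ml alamethicin. Preincubated at 37°C, then started with 2 mM UDPGA (final); cofactor-free controls run alongside. Duplicate reactions, sampled up to 1 h, quenched with cold acetonitrile plus internal standard; disappearance followed by LC-MS/MS.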

[9] = Phase 2 metabolic stability in monkey liver microsomes assessed as compound remaining at 10 uM measured for 1 hr by LC-MS/MS analysis in absence of cofactors; format: ADME, Macaca mulatta; settings: rhesus monkey, read-out: Stability
Outline: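 Cofactor-free controls were run for each microsomal incubation: 0.5 mg/ml liver microsomes with 10 µM compound, omitting cofactors, so that cofactor-independent degradation could be measured. Samples were taken up to 1 h, quenched with acetonitrile containing internal standard, and the percent remaining was determined by LC-MS/MS.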

Rattus norvegicus [10] = test: Analgesic activity in Sprague-Dawley rat chronic constriction injury model assessed as change in paw withdrawal latency at 10 mg/kg/day, po (reference value: -3.11 +/-0.34 s); format: functional
Rattus norvegicus [11] = test: Analgesic activity in Sprague-Dawley rat chronic constriction injury model assessed as change in paw withdrawal latency at 10 mg/kg/day, po measured 4 days after drug treatment cessation (reference value: -2.85 +/-0.32 s); format: functional
Rattus norvegicus [12] = test: Analgesic activity in Sprague-Dawley rat chronic constriction injury model assessed as change in paw withdrawal latency at 10 mg/kg/day, po measured 7 days after drug treatment cessation (reference value: -2.68 +/-0.43 s); format: functional
[13] = AUC(0 to infinity) in Sprague-Dawley rat at 0.1 mg/kg, iv administered as bolus injection measured under fasted conditions by LC-MS/MS analysis; format: ADME, organism-based; parameters: time infinity, dose 0.1 mg/kg, route intravenous; settings: plasma
Outline: (§1)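 Male Sprague-Dawley rats (280–330 g), jugular vein cannulated, fasted overnight until 4 h post-dose. Single tail-vein bolus of 0.1, 1, 10 or 30 mg/kg in 50 mM HEPES buffered saline, pH 7.4. Blood drawn 0–24 h into heparin tubes containing NEM. Plasma quantified by LC-MS/MS after NEM derivatization. Noncompartmental analysis: AUClast by linear trapezoidal rule, Cl = dose/AUC0-∞. Mean ± S.D., n = 4–9.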

[14] = Protein binding in cynomolgus monkey serum at 10 uM after 1 hr by LC-MS/MS analysis; format: ADME, Macaca fascicularis; settings: read-out: PB (converted)
Outline: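 Serum from the named species spiked to 10 μM and held 1 h at 37°C, then ultrafiltered through a 5000 Da cutoff device (45 min, 37°C, 1800g). Filtrate and unfiltered serum extracted and measured by LC-MS/MS; % bound = 100 − (Cu/Cs × 100).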

[15] = Cmax in Sprague-Dawley rat at 1 mg/kg, po administered via gavage measured under fasted conditions by LC-MS/MS analysis; format: ADME, organism-based; parameters: dose 1 mg/kg, route oral; settings: in vivo
Outline: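 Fasted male Sprague-Dawley rats (280–330 g) received 0.1, 1, 10 or 30 mg/kg by oral gavage in 50 mM HEPES buffered saline, pH 7.4. Blood drawn at 0.25–24 h into heparin/NEM tubes; plasma analyzed by LC-MS/MS. Cmax taken as observed. AUC by linear trapezoidal rule with extrapolation by λz. Cl/F and Vd/F reported. Mean ± S.D., n = 4–9.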

[16] = Clearance in Sprague-Dawley rat at 0.1 mg/kg, iv administered as bolus injection measured under fasted conditions by LC-MS/MS analysis; format: ADME, organism-based; parameters: dose 0.1 mg/kg, route intravenous; settings: in vivo; outline: as §1
[17] = AUC(0 to last) in Sprague-Dawley rat at 0.1 mg/kg, iv administered as bolus injection measured under fasted conditions by LC-MS/MS analysis; format: ADME, organism-based; parameters: time 0 - last, dose 0.1 mg/kg, route intravenous; settings: plasma; outline: as §1
[18] = Clearance in Sprague-Dawley rat at 1 mg/kg, iv administered as bolus injection measured under fasted conditions by LC-MS/MS analysis; format: ADME, organism-based; parameters: dose 1 mg/kg, route intravenous; settings: in vivo; outline: as §1
[19] = Oral bioavailability in Sprague-Dawley rat at 0.1 mg/kg administered via gavage measured under fasted conditions by LC-MS/MS analysis; format: ADME, organism-based; settings: in vivo
[20] = Oral bioavailability in Sprague-Dawley rat at 1 mg/kg administered via gavage measured under fasted conditions by LC-MS/MS analysis; format: ADME, organism-based; settings: in vivo

- Tmax [1]: 17.4 min
- CL/F [2]: 0.3 L/h/kg
- half-life [3]: 165 min
- clearance [4]: 0.12 L/h/kg
- Vd [5]: 0.72 L/kg
- Tmax [6]: 25.2 min
- Cmax [7]: 4.92 µg/mL
- remaining at 1 h, 10 µM [8]: > 90%
- remaining at 1 h, 10 µM [9]: > 90%
- AUC(0-inf) [13]: 1.97 µg·h/mL
- fraction unbound at 1 h, 10 µM [14]: 0.101
- Cmax [15]: 1.09 µg/mL
- clearance [16]: 0.06 L/h/kg
- AUC(0-t) [17]: 1.8 µg·h/mL
- clearance [18]: 0.05 L/h/kg
- bioavailability [19]: 17.4%
- bioavailability [20]: 23.7%
SMILES: O=C(O)c1cccc(-c2cccc(CCS)c2C(=O)O)c1
- Time (Rattus norvegicus [10]): -0.55 s
- Time (Rattus norvegicus [11]): -1.36 s
- Time (Rattus norvegicus [12]): -1.53 s
